TRPC6 inhibitor = mouse TRPC6 channel inhibition | HEK293-TRPC6, membrane potential dye, ACh-evoked depolarization; active compounds read low | hit rate 1.1% among 310,000 | Q61143 | B-score at 10 µM;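 active means B-score under library mean minus 3 SD, initial fluorescence not abnormally high, positive integrated signal ratio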;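 further: B-score derived from integrated fluorescence ratio over the kinetic read; more negative B-score means stronger inhibition of depolarization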
Target sequence (Q61143 whole entry, looked up): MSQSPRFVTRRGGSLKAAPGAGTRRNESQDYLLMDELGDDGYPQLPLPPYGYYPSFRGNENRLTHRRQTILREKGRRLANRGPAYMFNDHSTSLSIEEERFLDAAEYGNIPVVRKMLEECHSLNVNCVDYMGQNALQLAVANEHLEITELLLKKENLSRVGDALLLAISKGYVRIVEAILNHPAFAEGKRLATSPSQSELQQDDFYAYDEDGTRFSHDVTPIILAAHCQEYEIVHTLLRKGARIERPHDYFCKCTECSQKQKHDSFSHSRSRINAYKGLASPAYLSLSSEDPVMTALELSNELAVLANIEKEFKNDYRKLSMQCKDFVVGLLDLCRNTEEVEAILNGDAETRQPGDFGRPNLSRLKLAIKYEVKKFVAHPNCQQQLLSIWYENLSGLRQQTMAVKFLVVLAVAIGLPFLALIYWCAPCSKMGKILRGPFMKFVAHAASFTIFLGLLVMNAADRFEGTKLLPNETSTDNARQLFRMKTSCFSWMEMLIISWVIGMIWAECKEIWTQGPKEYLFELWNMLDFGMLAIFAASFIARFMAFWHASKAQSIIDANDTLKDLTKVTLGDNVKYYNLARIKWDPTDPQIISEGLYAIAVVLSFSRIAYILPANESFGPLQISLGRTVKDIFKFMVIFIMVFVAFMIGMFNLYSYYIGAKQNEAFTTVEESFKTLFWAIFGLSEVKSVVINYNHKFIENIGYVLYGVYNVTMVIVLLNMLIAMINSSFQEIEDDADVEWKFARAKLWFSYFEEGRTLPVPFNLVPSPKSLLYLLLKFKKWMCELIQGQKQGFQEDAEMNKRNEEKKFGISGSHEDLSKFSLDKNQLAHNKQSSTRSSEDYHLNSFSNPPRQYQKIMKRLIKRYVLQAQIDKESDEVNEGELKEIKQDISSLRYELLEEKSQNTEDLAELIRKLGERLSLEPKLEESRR
TRPC4 agonist = TRPC4 (mouse) channel activation | Q9QUQ5 | HEK293 TRPC4beta/mu-opioid, Fluo4 calcium fluorescence; active compounds read high | B-score at 10 µM | hit rate 0.49% among 310,000 | AID 2237;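 active means B-score above 5 SD of library B-scores, and initial fluorescence ratio not above library mean plus 5 SD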;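 further: positive B-score marks a calcium rise read as TRPC4 activation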
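Assay system – TRPC4beta and mu-opioid receptor HEK293 stable cells · Measured by – Fluo4 fluorescence, kinetic · Schedule – dye loading 45 min room temperature, 110 s kinetic read · Read-out – B-scored integrated calcium fluorescence ratio · Controls – buffer and maximal DAMGO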
TRPC4 potent = allosteric potentiators of mouse TRPC4 channel | B-score at 10 µM | HEK293 TRPC4beta/mu-opioid, DAMGO EC20, Fluo-4 Ca2+ flux; active compounds read high | hit rate 0.42% among 310,000 | Q9QUQ5 | AID 2227;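 active means B-score of calcium response area above 5 SD of library B-scores, with initial fluorescence ratio within 5 SD of library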;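 further: B-score of integrated fluorescence ratio over time as area under calcium response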
TRPC4 block = TRPC4 (mouse) channel inhibition; HEK293 TRPC4beta/mu-opioid, DAMGO-evoked Fluo4 calcium flux; active compounds read low; B-score at 10 µM; hit rate 0.39% among 300,000; AID 2247;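 active means B-score over 3 SD under the library average, no early fluorescence shift, positive overall ratio signal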
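Test system – stable TRPC4beta/mu-opioid receptor HEK293 cells · Probe or stimulus – DAMGO, a submaximal dose followed by a maximal one · Dosing – one concentration per compound · Signal – Fluo4 calcium fluorescence by kinetic imaging, 5 s 1 Hz baseline · Evaluation – per-well B score of integrated baseline-normalized Fluo4 ratio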
TRPC6 activator = activators of mouse TRPC6 channel. Q61143. HEK293-TRPC6 membrane potential dye fluorescence; active compounds read high. B-score at 10 µM. hit rate 0.13% among 310,000;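 active means B-score of the integrated fluorescence ratio above library mean plus 3 SD, and starting fluorescence ratio within library mean plus 5 SD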;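 further: higher score means more depolarization so channel activation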
TRPC4 spec 2 = mouse TRPC4 off-target activity of TRPC6 inhibitors, second screen; shares compounds with TRPC6 inhibitor; HEK293 TRPC4/MOR, membrane potential dye fluorescence; channel activated by saturating DAMGO dose; inhibition, % at 10 µM; hit rate 42% among 920; AID 2776;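 active means compounds whose fluorescence signal differed from control wells by over 3 SD, either direction, in both duplicate plates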
TRPC4 spec = mouse TRPC4 off-target activity of TRPC6 inhibitors. shares compounds with TRPC6 inhibitor. HEK293 TRPC4/mu-opioid, membrane potential fluorescence. activity change, negative = inhibition, % at 10 µM. hit rate 61% among 920;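 active means rise or fall in signal beyond 3 SD of buffer-only wells in both replicate plates, either sign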;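 further: integrated kinetic ratio of fluorescence range over baseline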
HEK293 MPD ctr 2-1 = second check of TRPC6 inhibitor effects in parental HEK293 cells | shares compounds with TRPC6 inhibitor | parental HEK293 membrane potential dye fluorescence; maximal acetylcholine challenge after compound addition | signal change vs control, % at 10 µM | hit rate 31% among 920;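 active means membrane potential signal moving either way by over 3 SD of the maximum-effect control, in both duplicate plates, meaning non-specific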
HEK293 MPD ctr-1 = counter-screen for TRPC6 inhibitors: effect in parental HEK293 cells; shares compounds with TRPC6 inhibitor; parental HEK293 membrane potential dye fluorescence; membrane potential signal change, % at 10 µM; hit rate 60% among 920; AID 2780;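 active means membrane potential signal shifting up or down by more than 3 SD of buffer-only wells, on both duplicate plates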
HEK293 MPD ctr-2 = counter-screen for TRPC6 modulators: effect in parental HEK293 cells | shares compounds with TRPC6 inhibitor | membrane potential dye fluorescence | membrane potential signal change, % at 10 µM | hit rate 51% among 2,400 | AID 488924;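 active means membrane potential signal moves up or down beyond 5 SD from buffer-only wells, on both duplicate plates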
HEK293 MPD ctr 2-2 = second counter-screen for TRPC6 modulators: effect in parental HEK293 cells. membrane potential dye fluorescence; after compound, maximal acetylcholine stimulation. hit rate 14% among 2,400. AID 488926. shares compounds with TRPC6 inhibitor. inhibition, % at 10 µM;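 active means membrane potential signal drops by more than 5 SD from the mean control signal, in both duplicate plates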;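 further: plate controls were acetylcholine ECmax control wells for no effect and buffer only wells for full effect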
TRPC4 ctr mod = selectivity of TRPC6 modulators against mouse TRPC4. shares compounds with TRPC6 inhibitor. HEK293 TRPC4/mu-opioid, membrane potential fluorescence. hit rate 69% among 2,400. percent change from control (negative = decrease, positive = increase), % at 10 µM. AID 488927;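 active means membrane potential signal moved up or down beyond 5 SD of buffer control wells, in both duplicate plates, actives on both sides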;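 further: plate controls were assay buffer wells for no effect and DAMGO maximal-effect wells for full effect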
TRPC4/MOR inh 2 = mouse TRPC4 off-target activity of TRPC6 modulators, second screen; shares compounds with TRPC6 inhibitor; AID 488928; inhibition, % at 10 µM; HEK293 TRPC4/mu-opioid, membrane potential dye fluorescence; stimulated with maximal-effect DAMGO; hit rate 55% among 2,400;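 active means drop in membrane potential signal beyond 5 SD of the control wells in both duplicate plates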;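 further: TRPC4 counter screen for TRPC6 hits run under conditions tuned for TRPC6 not TRPC4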
TRPC6 block conf = confirmation of mouse TRPC6 inhibitors. AID 488960. hit rate 43% among 3,300. HEK293-TRPC6, membrane potential dye, ACh-evoked depolarization. shares compounds with TRPC6 inhibitor. inhibition, % at 10 µM;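 active means fluorescence ratio falls more than 5 SD below the full-stimulation control mean, in both duplicate runs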;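 further: integrated fluorescence ratio of peak minus minimum over baseline after agonist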
TRPC6 act conf = confirmation of mouse TRPC6 activators; shares compounds with TRPC6 inhibitor; HEK293-TRPC6 membrane potential dye fluorescence, FDSS; activation, % at 10 µM; hit rate 11% among 2,800; AID 488961;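 active means ratio signal rise beyond 5 SD above unstimulated control wells' mean, seen in both duplicate runs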;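 further: plate controls were buffer EC0 wells for no effect and acetylcholine ECmax response for full effect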
An asterisk follows results filed as active; i = inactive; nt = no result shown. Most compounds without a hit are left out; they make up all but 2.3% or so of the library.

SMILES	TRPC6 inhibitor	TRPC4 agonist	TRPC4 potent	TRPC4 block	TRPC6 activator	HEK293 MPD ctr-2	HEK293 MPD ctr 2-2	TRPC4 ctr mod	TRPC4/MOR inh 2	TRPC6 block conf	TRPC6 act conf	others
O=C(c1ccncc1)N1CCN(C(=O)c2cccs2)CC1	i	i	i	i	i	nt	nt	nt	nt	nt	nt
CCN1CCN(CC(=O)c2ccc(OC)cc2)CC1	i	i	i	i	i	nt	nt	nt	nt	nt	nt
O=C(NC1CCN(Cc2ccccc2)CC1)C1COc2ccccc2O1 (stereo not drawn)	-5.7*	i	i	i	i	104%*	86%*	12%*	29%*	72%*	nt
Cc1cc(C)c2nc(N3CCC(C(=O)NCCCN4CCCCC4)CC3)sc2c1	-8.8*	i	i	i	i	nt	nt	nt	nt	52%*	i	TRPC4 spec 2=74%*;TRPC4 spec=2.6%*;HEK293 MPD ctr 2-1=i;HEK293 MPD ctr-1=2.9%*
Nc1c2c(nc3ccn(-c4ccccc4)c(=O)c13)CCCCC2	-5.4*	i	i	i	i	-151%*	i	-28%*	38%*	i	i
CCc1ccc(CN2CCC(Oc3ccc(C(=O)NCc4ccccn4)cc3)CC2)o1	i	i	i	i	i	nt	nt	nt	nt	nt	nt
Cc1ccc(C#CC[N+]2(CC#Cc3ccc(C)cc3)CCCCC2)cc1	-5.4*	i	i	i	i	92%*	i	17%*	i	44%*	nt
CC1(C)CC(=O)C(C(O)c2cccc([N+](=O)[O-])c2)C(C)(C)N1 (stereo not drawn)	i	i	i	i	i	nt	nt	nt	nt	nt	nt
CCCn1c(NC(=O)c2ccccc2)nc2ccccc21	i	i	i	i	i	nt	nt	nt	nt	nt	nt
CCCn1c2ccccc2c2cnn(CC(=O)N3CCN(C4CCCCC4)CC3)c(=O)c21	i	i	i	i	15*	318%*	i	56%*	i	i	106%*
COc1ccc(-c2csc(NC(=O)c3ccccc3NS(=O)(=O)c3ccc(F)c(F)c3)n2)cc1	-5.3*	i	i	i	i	i	i	-15%*	56%*	64%*	i
CC(C)Oc1ccc(CSC(=N)N)cc1	i	i	i	i	i	nt	nt	nt	nt	nt	nt
CSc1ccccc1OCc1cc(C(=O)N(Cc2nccn2C)C(C)C)no1	i	i	i	i	i	nt	nt	nt	nt	nt	nt
